High-throughput results: PubChem, several laboratories
A selection: hits, their analogues and other compounds. The true share with any hit is near 2.1%.
TNF necrop inh = inhibitors of TNF-alpha induced necroptosis in Jurkat FADD-/- cells; Jurkat FADD-/- TNF necroptosis rescue, ATP luminescence, 24 h; 0 = TNF only, 100 = no-TNF cells; activation (protection from cell death), % at 10 µM; hit rate 0.068% among 220,000;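 active = activation, meaning protection from cell death, of at least 50% relative to plate controls; inactive = activation below 50%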;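 note: necroptosis triggered by 40 ng/mL TNF-alpha added together with compound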
Wee1 degr inh = blocks degradation of human Wee1 kinase; P30291; hit rate 1.2% among 220,000; HeLa Luc-Wee1K328M stability, luciferase luminescence; 100% = proteasome inhibitor MG132 effect; reporter increase, % at 5 µM;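 active = activation above the mean of all tested compounds plus 3 SD, set per screening run, cut at about 8.8% in these data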;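 note: cells exposed to compound for 20 h before luminescence read; 0% = DMSO alone and 100% = MG132 at 30 µM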
L929 necroptosis = L929 zVAD cell death inhibition; hit rate 0.38% among 220,000; L929 zVAD necroptosis rescue, ATP luminescence, 24 h; with zVAD 60 µM; viability rescue, % at 10 µM;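 active = activation, scaled between plate controls, above about 75%, limit read from the data; inactive = activation under that limit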;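 note: 0% = zVAD with DMSO and 100% = DMSO alone without zVAD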
RBBP9 inhibitor = blocks human serine hydrolase RBBP9; recombinant RBBP9, FP-Rh probe fluorescence polarization; inhibition, % at 7.94 µM; hit rate 0.2% among 220,000; AID 1515;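 active = inhibition above the campaign mean of all tested compounds plus 3 SD, cut at about 14% in these data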;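 note: plate controls were DMSO wells with RBBP9 for no effect and wells lacking RBBP9 protein for full effect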
Target sequence (O75884 whole entry, looked up): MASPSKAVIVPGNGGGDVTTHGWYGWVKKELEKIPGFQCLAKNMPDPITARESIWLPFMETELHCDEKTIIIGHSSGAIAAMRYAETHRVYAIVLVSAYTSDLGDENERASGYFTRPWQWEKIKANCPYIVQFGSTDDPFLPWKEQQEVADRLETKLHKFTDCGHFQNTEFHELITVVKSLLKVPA
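Test system: recombinant human RBBP9. Quantity: 2.5 µM RBBP9 dispensing solution, before mixing. Detection: FP readout at 525/598 nm. Reagent: Serine-hydrolase probe FP-Rh, 375 nM pre-mixing. Measure: % inhibition. Control set: DMSO-treated enzyme wells and wells lacking RBBP9. Buffer or medium: Tris-NaCl-Pluronic buffer, pH 8.0. Times: preincubation 30 min plus labeling 45 min at 25 °C.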
Pf gamet viab = kills late stage P. falciparum gametocytes; P. falciparum stage V gametocytes, ATP luminescence, 24 h; inhibition, % at 10.9 µM; hit rate 0.065% among 150,000; AID 743093;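 active = inhibition above the mean plus 3 SD of compounds within the control limits, set per campaign, cut at about 38% in these data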;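 note: 0% = DMSO wells and 100% = medium only without gametocytes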
Calpain2 inh = calpain II (pig) inhibition; purified calpain II, fluorogenic peptide substrate, 30 min; inhibition, % at 16 µM; hit rate 0.37% among 220,000; AID 1236;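 active = inhibition above about 50%, limit read from the data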
The depositor's hits bear a star; i = inactive; · = no result shown.

SMILES	TNF necrop inh	Wee1 degr inh	L929 necroptosis	RBBP9 inhibitor	Pf gamet viab	Calpain2 inh
Cc1cc(=O)oc2c(CN(C)Cc3ccccc3)c(O)ccc12	-1.0	4.1	-0.2	0.9	·	-357.5
COc1ccc(/C=C/C(=O)c2ccc(NC3=NCCCS3)cc2)cc1OC	-15.3	-0.6	-0.9	-11.0	1.4	-32.5
Cc1ccc(S(=O)(=O)N(C)c2ccc(C)c([N+](=O)[O-])c2)cc1	-0.4	0.7	1.1	0.4	-6.6	50.3*
CN(C)c1ccnc(Oc2ccc(C(C)(C)C)cc2)c1C#N	-0.5	-1.2	-0.2	-10.0	·	59.4*
CC(C)Cn1c(N)c(C(=O)COC(=O)c2ccc(O)cc2)c(=O)n(C)c1=O	0.2	-3.5	2.0	-8.4	-29.1	-5.6
Cc1ccc(C)c(N2CCN(C(=O)Cc3ccc(-n4c(=O)[nH]c5ccsc5c4=O)cc3)CC2)c1	1.0	5.3	1.2	-5.6	38.6*	-49.0
CCOC(=O)c1nn(-c2ccc(OC)cc2)c(=O)c2c(N)scc12	-3.2	3.1	0.1	13.4	·	-39.9
CC(=O)c1cccc(NC2c3ccccc3C(=O)N2Cc2ccc3c(c2)OCO3)c1 (stereo not drawn)	0.6	9.1*	-0.6	-11.0	·	-4.8
CCOC(=O)COc1cccc2c(=O)n(CC(=O)NCc3ccccc3)ccc12	-14.6	3.2	-1.3	1.3	26.4	-3.9
Cc1cc(C)c(NC(=O)c2ccc(CN3CCc4ccccc4C3)cc2)c(C)c1	-5.8	0.5	0.2	1.4	·	23.9
Cc1cc(-c2n[nH]c(=S)n2CC(C)C)cs1	1.3	10.6*	0.7	-10.7	0.5	14.7
COc1ccccc1CNC(=O)CSc1ccsc1[N+](=O)[O-]	1.5	9.2*	9.9	0.4	-19.3	-57.6
CC(=O)O/N=C1\C(=O)N(Cc2ccc(C)cc2)c2ccccc21	-0.1	2.0	0.5	-30.9	20.9	57.9*
CCOc1ccc(N=Nc2c(=O)[nH]n3c(=O)cc(C)[nH]c23)cc1	-16.0	-0.5	-0.6	31.9*	·	-9.5
COC(=O)C1=C(C)N(c2ccc(OC)c(OC)c2)C(=O)/C1=C\c1ccco1	-0.2	8.9*	0.6	2.5	-6.1	-6.3
CCOc1ccc(NC(=O)CN2C(=O)/C(=C3\SC(=S)N(C4CCS(=O)(=O)C4)C3=O)c3ccccc32)cc1 (stereo not drawn)	-23.6	5.0	-0.2	-6.1	2.1	62.6*
Cc1cc(OC(F)F)ccc1NC(=O)Nc1ccc([N+](=O)[O-])cc1	0.1	0.4	0.8	-9.3	-9.1	22.8
Cn1nc(-c2ccc(Cl)cc2)nc2c(=O)n(C)c(=O)nc1-2	-7.3	-4.8	0.1	-1.7	·	54.9*
CC1(C)NC(=O)N(CCOc2ccc([N+](=O)[O-])cc2)C1=O	1.4	9.6*	-0.1	2.1	·	9.4
CC1CC(C)(C)NC(=S)N1CCC(=O)N1CCN(c2ccccc2)CC1 (stereo not drawn)	1.3	-3.1	1.0	-3.0	11.6	-3.0
Cc1ccc(-n2nnnc2SCC(=O)N(CC(C)C)c2c(N)n(CC(C)C)c(=O)[nH]c2=O)cc1	-2.4	7.2	1.2	1.3	·	14.8
CC(=O)Nc1ccc(S(=O)(=O)N(C#N)c2nc(C)cc(C)n2)cc1	·	·	·	·	21.1	·
Oc1ccc(-c2nc3ccccc3s2)c(O)c1	-1.3	-1.1	3.3	-9.9	-0.7	-235.7
COc1cc2c(cc1OC)CN(c1nc(-c3cccnc3)nc3ccccc13)CC2	-4.4	10.2*	2.1	-13.3	11.7	-6.6
CCCn1c(SCC(=O)Nc2cc(S(=O)(=O)N3CCOCC3)ccc2OC)n[nH]c1=O	1.0	-1.9	1.1	-4.2	6.3	-1.2
SMILES	TNF necrop inh	Wee1 degr inh	L929 necroptosis	RBBP9 inhibitor	Pf gamet viab	Calpain2 inh
CCCOc1ccc(OCCN2CCCC(C)C2)cc1 (stereo not drawn)	0.7	-0.2	·	-3.5	·	50.0*
CCC(C)NC(=O)Cn1cc(S(=O)(=O)N2CCN(c3ccccc3F)CC2)c2ccccc2c1=O (stereo not drawn)	2.7	1.6	0.2	-3.4	·	32.4
COc1ccccc1-n1nnnc1SCc1cc2c(cc1Br)OCO2	-2.6	-0.4	-0.5	-9.1	9.8	50.4*
Cc1ccc(C(=O)Cn2nnc(-c3cccs3)n2)cc1	3.1	-2.8	-0.5	1.3	16.0	-20.5
Cc1ncsc1CCOC(=O)C12CC3CC(CC(C3)C1)C2	-3.5	-1.8	0.3	-8.8	·	66.7*
COc1ccccc1CNc1cc(C)ccc1C	-2.0	9.5*	1.1	-8.2	6.7	-35.4
COc1ccc(CNc2oc(-c3cccc4ccccc34)nc2P(=O)(OC)OC)cc1	-1.8	9.8*	-0.1	-1.6	·	i
CC(=Nc1ccccc1)C1=C(O)CC(C)(C)CC1=O	0.4	-0.4	0.4	0.1	·	19.9
S=C(c1ccc(-c2ccc(Br)cc2)o1)N1CCOCC1	-0.3	10.1*	0.6	-6.5	14.7	-5.5
Cc1ccc(-c2nc3cc(NC(=O)C(C)C)ccc3o2)cc1	-0.8	24.8*	0.6	4.7	7.6	-109.1
CC(O)CCC(=O)NCCNC(=O)CCC(C)O (stereo not drawn)	0.1	-1.2	3.1	-7.1	·	-8.9
CC(C)(C)NC(=O)c1cc(F)c(F)cc1Cl	0.3	-1.1	1.2	-1.6	·	-37.1
CCCN=C(C)C1=C(O)c2ccccc2C1=O	0.7	9.1*	·	-0.4	-4.3	2.5
O=C(NCc1cccnc1)C(=O)NCC1OCCN1S(=O)(=O)c1ccc(F)cc1 (stereo not drawn)	1.1	9.2*	·	0.5	·	-10.3
COC(=O)c1ccc(NC(=O)CNC(=O)C2CCCCC2)c(C)c1	-0.1	10.2*	0.1	3.8	·	4.4
CC(=O)/C=C1\SC(CC(=O)O)C(=O)N1c1ccccc1 (stereo not drawn)	-0.2	-2.4	-0.1	-10.1	·	-17.7
CCOc1cc(-c2nc(C)c(C(C)=O)n2O)ccc1OCC(=O)Nc1ccccc1	3.0	-1.3	0.7	-0.5	-1.2	-18.6
CCCOc1ccc(-c2nnn(CC(=O)N3CCCCC3)n2)cc1	0.8	-1.4	1.0	-3.7	-17.0	9.6
N#CC(CO)(Cc1ccc(OC(F)F)cc1)c1nc2ccccc2[nH]1 (stereo not drawn)	2.3	6.2	0.3	-1.0	-10.3	-5.3
Cc1ccc2nc(SCC(=O)N3CCN(C(=O)c4ccco4)CC3)[nH]c2c1	2.4	-1.3	19.4	-7.6	-1.9	-4.8
Cc1cc(C(=O)Nc2sc3c(c2C#N)CCCCC3)cs1	-0.4	-1.3	0.2	-2.3	·	-161.4
O=P(Cc1cc(Br)cc(Br)c1OCCO)(c1ccccc1)c1ccccc1	-1.6	0.5	0.2	-6.6	13.8	-0.6
O=C(CC1CC2CCC1C2)OCC(=O)c1c[nH]c2ccccc12 (stereo not drawn)	0.1	1.1	-0.2	-8.5	·	78.7*
CCc1cc(=O)oc2cc(C)cc(OCC(C)=O)c12	1.4	10.5*	-0.1	-6.5	10.4	-163.7
COc1cc(/C=N/Nc2cc(C)nc(NS(=O)(=O)c3ccccc3)n2)ccc1O	-8.4	10.0*	-0.6	-2.4	7.2	5.6
